Source: ChEMBL document CHEMBL4513216, “Probing the Open Global Health Chemical Diversity Library for Multistage-Active Starting Points for Next-Generation Antimalarials” (ACS Infect Dis, 2020)

Assay: Toxicity liver stage against HepG2, at 10uM
Format: cell-based
Set-up: test concentration 10 uM, cell line HepG2-A16-CD81EGFP
Conditions: human, HepG2-A16-CD81EGFP cells; read-out: INHIBITION
In short: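 Uninfected HepG2-A16-CD81EGFP cells, 3 × 10^3 per well, 1536-well, plated on prespotted compound at 10 μM final, parasite-free screening media added to match infected plates; puromycin 10 μM positive, DMSO 0.5% negative; run in parallel with 48 h PbLuc assay at 37 °C, 5% CO2; viability by CellTiter-Glo luminescence, normalized to controls.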

Row | Compound | cytotoxicity at 10 µM [%]
1 | CC1CCc2c(c3ccccc3[nH]c2=O)O1 (stereo not given) | -8.41
2 | O=C1N[C@@H]2CCN(C(=O)C3CCCC3)[C@@H]2C(=O)N1c1ccc(F)cc1 | -1.1
3 | CC(=O)OC1CN(c2nc3c(Cl)cccc3s2)C1 | -0.745
4 | CC(=O)N1CCO[C@@H]2CN(C(=O)c3ccc4ccccc4c3)CC[C@@H]2C1 | 1.35
5 | CS(=O)(=O)N[C@@H]1CN(Cc2ccccc2)C[C@@H]2CCCO[C@@H]21 | 2.58
6 | O=C(c1cnccn1)N1CCN2C[C@H](OCC3CC3)C[C@H]2C1 | 2.92
7 | NC(=O)c1c(NC(=O)C2CCCO2)sc2c1CCc1ccccc1-2 (stereo not given) | 0.794
8 | Cc1c(C2CC(=O)Nc3c2cnn3C(C)(C)C)cnn1C (stereo not given) | -2.89
9 | Cn1cc(CN2CC[C@H]3OCC[C@@H](C(=O)N4CCCCO4)[C@@H]3C2)cn1 | -2.1
10 | Cc1noc(C)c1-c1cccc(C2CCCNC2)n1 (stereo not given) | -12.3
11 | Cc1nc(C)c(C(=O)N2CCC(O)(Cn3ccc4ccncc43)CC2)s1 | -21.7
12 | O=C(NCc1nnc2n1CCC2)c1cccc(Br)c1 | -0.115
13 | CC(C)c1nsc(N2CCn3c(nnc3-c3ccccc3)C2)n1 | -13.9
14 | NC(=O)NC1CCN(Cc2ccc3c(c2)CCC3)CC1 | -3.19
15 | O=C1CN(C(=O)c2cc3ccc(Br)cc3[nH]2)CCN1 | 0.549
16 | Cc1sc(-c2ccco2)nc1C(=O)N(CC(N)=O)C1CCCC1 | -2.64
17 | O=C(NCCN1CCOCC1)c1cc(-c2ccccc2Cl)[nH]n1 | -4.02
18 | Cn1c(C(=O)N2CCC(CC(N)=O)CC2)c(Cl)c2ccccc21 | 18.7
19 | CC(NC(=O)N(C)Cc1ccsc1)c1nncn1C (stereo not given) | -4.02
20 | COc1ccc(CC(=O)NCCNS(=O)(=O)c2ccc(C)cc2)cc1 | -143
21 | CN1CC(C(=O)NCCc2ccc(Br)cc2F)CC1=O (stereo not given) | 2.43
22 | Cc1nc2ccccc2n1CCNCc1cccc(O)c1 | -3.89
23 | CN(CC1CC1)C(=O)Cc1csc(-c2ncccn2)n1 | 4.56

Row | Compound | cytotoxicity at 10 µM [%]
24 | COc1ccc(-n2cc(CCO)cn2)cc1C | -12.4
25 | CCN(C)C[C@@H]1CN(Cc2cnc3c(S(C)(=O)=O)cnn3c2)C[C@@H]1CO | -4.99
26 | COc1cccc(OCc2cc(C(=O)N3CC(O)C3)n[nH]2)c1 | 2.81
27 | COc1cccc(OC2CN(C(=O)c3c(C)noc3C)C2)c1 | 7.79
28 | Cc1cccc(C(C(=O)NCCCc2ccccn2)N(C)C)c1 (stereo not given) | -7.16
29 | OCC1(O)CCN(Cc2ccc(-c3cc[nH]n3)s2)CC1 | -135
30 | Cc1nnc2ccc(N3CCN(CCc4ccccn4)CC3)nn12 | -8.76
31 | Cc1ccc(CCC(=O)N2CCOCC2c2ncon2)c(C)c1 (stereo not given) | -6.76
32 | N#Cc1ccc(CS(=O)(=O)NC(=O)COc2ccc3c(c2)CCC3)cc1 | 1.13
33 | CCn1nc2c(cc1=O)CN(Cc1nc(-c3cccnc3)no1)CC2 | -5.86
34 | CCOc1ccc(C(=O)N2CCCC(n3ccnc3C)C2)cc1OC (stereo not given) | -6.7
35 | COCCc1noc(CN2CC(n3nc(C)cc3C)C2)n1 | -1.76
36 | CCN(Cc1ccc(F)c(F)c1)Cc1nc2c(cnn2C)c(=O)[nH]1 | -4.18
37 | CCn1cc(CN2CCCN(C(=O)c3ccccc3C)CC2)cn1 | -5.65
38 | COc1c(C2CCCN2C(=O)c2ccc(N(C)C)nn2)c(C)nn1C (stereo not given) | -13.7
39 | O=C(c1ccccn1)N1CCCN(Cc2nnc(C3CC3)o2)CC1 | 5.25
40 | CC(C)(C)c1cn2nc(N3CCCCC3Cn3cncn3)sc2n1 (stereo not given) | -4.61
41 | COCCNC(=O)[C@H]1C[C@@H]2CCN(c3ncccn3)C[C@H]2O1 | -17.1
42 | Cc1ccc2c(c1)C(N(C)C)CC21CCN(CCO)CC1 (stereo not given) | 3.62
43 | Clc1ccccc1OCCc1cc(C2CCNC2)n[nH]1 (stereo not given) | -32.9
44 | CN(C)CCN1CCO[C@H]2CN(Cc3cnn(C)c3)C[C@H]21 | 1.82
45 | O=C1Nc2ccccc2C12CCN(Cc1nccs1)CC2 | -0.243
